Laboratory results reported in ChEMBL document CHEMBL5705889, “Novel mutant-selective EGFR kinase inhibitors against EGFR T790M” (Nature, 2009).
Active and inactive are the calls of the source. No cut-off for these calls is given here.

How the values were obtained:
[1] = tested on: HCC827; assay: cells; type: functional, cell-based; conditions: Homo sapiens, HCC827, 72 h
[2] = tested on: PC-9; assay: cells; type: functional, cell-based; conditions: Homo sapiens, PC-9, 72 h
[3] = tested on: BaF3; assay: cells; type: functional, cell-based; conditions: Mus musculus, BaF3, 72 h
[4] = tested on: BaF3; assay: cells; type: functional, cell-based; conditions: Mus musculus, BaF3, 72 h; remark: listed apart in the source
[5] = tested on: BaF3; assay: cells; type: functional, cell-based; conditions: Mus musculus, BaF3, 72 h; remark: listed apart in the source
[6] = molecular target: RAC-alpha serine/threonine-protein kinase (Homo sapiens) (UniProt P31749); assay: Inhibition of AKT phosphorylation in human PC9 Gefitinib-resistant (GR) cells at 0.01 to 1 uM incubated for 16 hrs by immunoblot analysis; type: cell-based; conditions: PC9 Gefitinib-resistant (GR) cell, dose 0.01-1 µM
[7] = molecular target: RAC-alpha serine/threonine-protein kinase (Homo sapiens) (UniProt P31749); assay: Inhibition of AKT phosphorylation in human NCI-H1975 cells at 0.01 to 1 uM incubated for 16 hrs by immunoblot analysis; type: cell-based; conditions: dose 0.01-1 µM
[8] = molecular target: Tyrosine-protein kinase Blk (Homo sapiens, UniProt P51451); assay: Binding affinity to BLK (unknown origin) assessed as dissociation constant
[9] = molecular target: Serine/threonine-protein kinase DCLK3 (Homo sapiens, UniProt Q9C098); assay: Binding affinity to DCAMKL3 (unknown origin) assessed as dissociation constant
[10] = molecular target: eIF-2-alpha kinase GCN2 (Homo sapiens, UniProt Q9P2K8); assay: Binding affinity to GCN2 (unknown origin) assessed as dissociation constant
[11] = molecular target: Tyrosine-protein kinase ITK/TSK (Homo sapiens, UniProt Q08881); assay: Binding affinity to ITK (unknown origin) assessed as dissociation constant
[12] = molecular target: Serine/threonine-protein kinase PLK4 (Homo sapiens, UniProt O00444); assay: Binding affinity to PLK4 (unknown origin) assessed as dissociation constant
[13] = AUC(0 to t) in mouse at 1 mg/kg, iv administered as single dose; type: ADME, organism-based; conditions: in vivo
[14] = AUC(0 to infinity) in mouse at 1 mg/kg, iv administered as single dose; type: ADME, organism-based; conditions: in vivo
[15] = Clearance in mouse at 1 mg/kg, iv administered as single dose; type: ADME, organism-based; conditions: in vivo
[16] = Cmax in mouse at 10 mg/kg, po administered as single dose; type: ADME, organism-based; conditions: in vivo
[17] = Tmax in mouse at 10 mg/kg, po administered as single dose; type: ADME, organism-based; conditions: in vivo
[18] = AUC(0 to t) in mouse at 10 mg/kg, po administered as single dose; type: ADME, organism-based; conditions: in vivo
[19] = Drug concentration in mouse plasma at 1 mg/kg, iv administered as single dose and measured after 0.08 hrs; type: ADME, organism-based
[20] = Drug concentration in mouse plasma at 1 mg/kg, iv administered as single dose and measured after 0.5 hrs; type: ADME, organism-based
[21] = Drug concentration in mouse plasma at 1 mg/kg, iv administered as single dose and measured after 2 hrs; type: ADME, organism-based
[22] = Drug concentration in mouse plasma at 1 mg/kg, iv administered as single dose and measured after 4 hrs; type: ADME, organism-based
[23] = Drug concentration in mouse plasma at 10 mg/kg, po administered as single dose and measured after 1 hrs; type: ADME, organism-based
[24] = Drug concentration in mouse plasma at 10 mg/kg, po administered as single dose and measured after 2 hrs; type: ADME, organism-based
[25] = Drug concentration in mouse plasma at 10 mg/kg, po administered as single dose and measured after 4 hrs; type: ADME, organism-based
[26] = Drug concentration in mouse plasma at 10 mg/kg, po administered as single dose and measured after 8 hrs; type: ADME, organism-based
[27] = Toxicity in mouse harboring EGFR del E746_A750/T790M mutant assessed as effect on total white blood cell count at 25 mg/kg administered via gavage for 2 weeks; type: organism-based; conditions: in vivo, po, 336 h
How it was run: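 Inducible bitransgenic tumor mice gavaged daily, 25 mg/kg, vehicle NMP (10% 1-methyl-2-pyrrolidinone, 90% PEG-300), compared against vehicle-treated mice; weight, serum creatine and total white blood cell count monitored during the study.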

[28] = tested on: Mus musculus; assay: In vivo inhibition of EGFR phosphorylation in transgenic mouse harboring EGFR del E746_A750/T790M mutant at 2.5 to 25 mg/kg administered as two doses separated by 16 hours by immunoblot analysis; type: functional, organism-based; conditions: dose 2.5-25 mg/kg
How it was run: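 Transgenic mice gavaged with compound in 10% 1-methyl-2-pyrrolidinone:90% PEG-300 vehicle; phosphorylation assessed in tissue by immunoblotting per standard protocols.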

[29] = tested on: Mus musculus; assay: In vivo inhibition of AKT phosphorylation in transgenic mouse harboring EGFR del E746_A750/T790M mutant at 2.5 to 25 mg/kg administered as two doses separated by 16 hours by immunoblot analysis; type: functional, organism-based; conditions: dose 2.5-25 mg/kg
[30] = tested on: Mus musculus; assay: In vivo inhibition of AKT phosphorylation in transgenic mouse harboring EGFR L858R/T790M mutant at 2.5 to 25 mg/kg administered as two doses separated by 16 hours by immunoblot analysis; type: functional, organism-based; conditions: dose 2.5-25 mg/kg
[31] = tested on: Mus musculus; assay: In vivo antitumor activity in transgenic mouse harboring EGFR delE746_A750/T790M mutant assessed as increase in TUNEL positive cells at 25 mg/kg administered via gavage for 2 weeks by immunohistochemical analysis; type: functional, organism-based
How it was run: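 Transgenic EGFR T790M mutant mice were given daily gavage at 25mg/kg in 10% 1-methyl-2-pyrrolidinone:90% PEG-300 vehicle, alongside vehicle-alone controls. Tumor tissue was immunostained by standard protocols, and TUNEL-positive and Ki67-positive cells were counted.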

[32] = tested on: Mus musculus; assay: Invivo antitumor activity in transgenic mouse harboring EGFR del19/T790M mutant assessed as reduction in small residual nodules in tumor at 25 mg/kg administered via gavage for 2 weeks by H&E staining based analysis; type: functional, organism-based
How it was run: (§1)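 EGFR-TL (L858R/T790M) or exon19 deletion-T790M (TD) inducible bitransgenic mice dosed by oral gavage daily at 25 mg/kg; vehicle 10% 1-methyl-2-pyrrolidinone:90% PEG-300. Tumors followed by MRI; lung histology by standard protocols.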

[33] = tested on: Mus musculus; assay: Invivo antitumor activity in transgenic mouse harboring EGFR del19/T790M mutant assessed as reduction in nodule remnants in tumor at 25 mg/kg administered via gavage for 2 weeks by H&E staining based analysis; type: functional, organism-based
How it was run: as §1

[34] = tested on: Mus musculus; assay: Invivo antitumor activity in transgenic mouse harboring EGFR L858R/T790M mutant assessed as reduction in small residual nodules in tumor at 25 mg/kg administered via gavage for 2 weeks by H&E staining based analysis; type: functional, organism-based
How it was run: as §1

[35] = tested on: BaF3; assay: Prevention of EGFR T790M mutant development in mouse BaF3 cells harboring delE746_A750 mutant assessed as reduction in resistant clones with T790M mutant at 0.001 to 1 uM; type: functional, cell-based; conditions: dose 0.001-1 µM
How it was run: (§2)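 Ba/F3 cells with EGFR L858R or delE746_A750 mutagenized with N-ethyl-N-nitrosourea, then expanded in 100 nM or 1 μM inhibitor; resistant clones isolated and characterized for EGFR T790M.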

[36] = tested on: BaF3; assay: Prevention of EGFR T790M mutant development in mouse BaF3 cells harboring L858R mutant assessed as reduction in resistant clones with T790M mutant at 0.001 to 1 uM; type: functional, cell-based; conditions: dose 0.001-1 µM
How it was run: as §2

Sequence of RAC-alpha serine/threonine-protein kinase (Homo sapiens) (P31749 whole entry): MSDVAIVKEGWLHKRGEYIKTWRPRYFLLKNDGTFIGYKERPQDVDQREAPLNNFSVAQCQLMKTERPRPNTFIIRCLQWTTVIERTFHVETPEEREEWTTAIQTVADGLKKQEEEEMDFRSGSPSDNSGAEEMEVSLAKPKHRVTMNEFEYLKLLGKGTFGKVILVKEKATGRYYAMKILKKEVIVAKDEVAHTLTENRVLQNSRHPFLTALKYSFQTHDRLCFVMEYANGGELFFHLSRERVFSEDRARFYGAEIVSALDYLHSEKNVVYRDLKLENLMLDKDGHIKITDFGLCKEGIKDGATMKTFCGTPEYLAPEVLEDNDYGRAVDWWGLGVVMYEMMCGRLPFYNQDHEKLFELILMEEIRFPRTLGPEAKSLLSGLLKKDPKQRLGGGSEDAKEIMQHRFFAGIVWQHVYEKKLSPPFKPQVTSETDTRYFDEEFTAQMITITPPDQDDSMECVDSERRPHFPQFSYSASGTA
Sequence of Tyrosine-protein kinase Blk (P51451 whole entry): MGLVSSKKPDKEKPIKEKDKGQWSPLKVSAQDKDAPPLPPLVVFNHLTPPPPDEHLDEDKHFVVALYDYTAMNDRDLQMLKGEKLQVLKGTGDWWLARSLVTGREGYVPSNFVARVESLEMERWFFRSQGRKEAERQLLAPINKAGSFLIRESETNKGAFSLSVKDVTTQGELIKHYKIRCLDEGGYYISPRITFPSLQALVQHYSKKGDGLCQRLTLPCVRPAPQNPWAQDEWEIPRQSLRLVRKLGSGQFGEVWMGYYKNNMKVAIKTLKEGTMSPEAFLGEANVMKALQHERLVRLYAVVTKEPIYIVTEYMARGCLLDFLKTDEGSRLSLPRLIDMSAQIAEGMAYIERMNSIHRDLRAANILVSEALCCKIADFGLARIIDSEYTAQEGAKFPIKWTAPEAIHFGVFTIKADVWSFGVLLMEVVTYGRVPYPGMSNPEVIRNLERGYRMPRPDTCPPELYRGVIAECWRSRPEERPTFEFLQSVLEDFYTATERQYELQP
Sequence of Serine/threonine-protein kinase DCLK3 (Q9C098 whole entry): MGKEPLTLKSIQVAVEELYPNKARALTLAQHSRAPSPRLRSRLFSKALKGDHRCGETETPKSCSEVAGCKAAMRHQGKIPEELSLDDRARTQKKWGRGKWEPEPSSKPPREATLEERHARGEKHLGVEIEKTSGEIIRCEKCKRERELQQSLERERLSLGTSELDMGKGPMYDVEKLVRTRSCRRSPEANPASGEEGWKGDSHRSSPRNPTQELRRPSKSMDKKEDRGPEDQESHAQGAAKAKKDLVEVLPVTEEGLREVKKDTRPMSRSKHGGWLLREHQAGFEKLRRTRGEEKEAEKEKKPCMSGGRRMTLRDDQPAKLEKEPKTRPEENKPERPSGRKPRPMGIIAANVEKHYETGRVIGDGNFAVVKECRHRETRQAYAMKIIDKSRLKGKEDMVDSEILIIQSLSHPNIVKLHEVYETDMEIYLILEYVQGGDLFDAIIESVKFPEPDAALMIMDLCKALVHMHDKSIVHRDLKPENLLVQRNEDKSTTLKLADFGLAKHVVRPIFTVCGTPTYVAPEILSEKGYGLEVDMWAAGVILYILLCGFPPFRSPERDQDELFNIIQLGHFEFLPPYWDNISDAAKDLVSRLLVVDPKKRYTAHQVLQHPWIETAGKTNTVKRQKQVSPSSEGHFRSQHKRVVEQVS
Sequence of Serine/threonine-protein kinase PLK4 (O00444 whole entry): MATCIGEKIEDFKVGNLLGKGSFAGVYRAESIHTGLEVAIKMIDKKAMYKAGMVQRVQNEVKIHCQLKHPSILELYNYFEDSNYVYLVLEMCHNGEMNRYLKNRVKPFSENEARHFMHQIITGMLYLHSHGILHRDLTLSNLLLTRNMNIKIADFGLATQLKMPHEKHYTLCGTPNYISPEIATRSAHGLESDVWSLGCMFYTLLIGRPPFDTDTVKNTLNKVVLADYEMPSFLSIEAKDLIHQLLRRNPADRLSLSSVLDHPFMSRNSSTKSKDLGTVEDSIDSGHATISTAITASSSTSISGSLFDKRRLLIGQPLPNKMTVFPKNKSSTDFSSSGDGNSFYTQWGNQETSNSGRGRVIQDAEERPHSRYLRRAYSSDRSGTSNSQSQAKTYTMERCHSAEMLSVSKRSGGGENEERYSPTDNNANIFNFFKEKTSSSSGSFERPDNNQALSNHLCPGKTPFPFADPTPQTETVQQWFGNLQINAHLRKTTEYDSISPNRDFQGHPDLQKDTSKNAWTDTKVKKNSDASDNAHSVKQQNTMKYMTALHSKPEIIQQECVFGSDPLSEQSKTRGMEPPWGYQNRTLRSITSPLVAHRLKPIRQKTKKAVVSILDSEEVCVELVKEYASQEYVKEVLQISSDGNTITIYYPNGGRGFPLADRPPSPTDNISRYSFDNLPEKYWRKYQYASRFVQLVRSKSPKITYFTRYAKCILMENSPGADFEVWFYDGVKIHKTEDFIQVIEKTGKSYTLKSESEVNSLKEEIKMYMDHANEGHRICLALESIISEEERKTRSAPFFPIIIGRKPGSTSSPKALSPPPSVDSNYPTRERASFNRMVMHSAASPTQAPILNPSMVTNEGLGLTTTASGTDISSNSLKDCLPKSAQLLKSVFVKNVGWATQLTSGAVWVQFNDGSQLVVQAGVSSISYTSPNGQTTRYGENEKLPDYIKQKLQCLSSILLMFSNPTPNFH
Sequence of eIF-2-alpha kinase GCN2 (Q9P2K8 whole entry): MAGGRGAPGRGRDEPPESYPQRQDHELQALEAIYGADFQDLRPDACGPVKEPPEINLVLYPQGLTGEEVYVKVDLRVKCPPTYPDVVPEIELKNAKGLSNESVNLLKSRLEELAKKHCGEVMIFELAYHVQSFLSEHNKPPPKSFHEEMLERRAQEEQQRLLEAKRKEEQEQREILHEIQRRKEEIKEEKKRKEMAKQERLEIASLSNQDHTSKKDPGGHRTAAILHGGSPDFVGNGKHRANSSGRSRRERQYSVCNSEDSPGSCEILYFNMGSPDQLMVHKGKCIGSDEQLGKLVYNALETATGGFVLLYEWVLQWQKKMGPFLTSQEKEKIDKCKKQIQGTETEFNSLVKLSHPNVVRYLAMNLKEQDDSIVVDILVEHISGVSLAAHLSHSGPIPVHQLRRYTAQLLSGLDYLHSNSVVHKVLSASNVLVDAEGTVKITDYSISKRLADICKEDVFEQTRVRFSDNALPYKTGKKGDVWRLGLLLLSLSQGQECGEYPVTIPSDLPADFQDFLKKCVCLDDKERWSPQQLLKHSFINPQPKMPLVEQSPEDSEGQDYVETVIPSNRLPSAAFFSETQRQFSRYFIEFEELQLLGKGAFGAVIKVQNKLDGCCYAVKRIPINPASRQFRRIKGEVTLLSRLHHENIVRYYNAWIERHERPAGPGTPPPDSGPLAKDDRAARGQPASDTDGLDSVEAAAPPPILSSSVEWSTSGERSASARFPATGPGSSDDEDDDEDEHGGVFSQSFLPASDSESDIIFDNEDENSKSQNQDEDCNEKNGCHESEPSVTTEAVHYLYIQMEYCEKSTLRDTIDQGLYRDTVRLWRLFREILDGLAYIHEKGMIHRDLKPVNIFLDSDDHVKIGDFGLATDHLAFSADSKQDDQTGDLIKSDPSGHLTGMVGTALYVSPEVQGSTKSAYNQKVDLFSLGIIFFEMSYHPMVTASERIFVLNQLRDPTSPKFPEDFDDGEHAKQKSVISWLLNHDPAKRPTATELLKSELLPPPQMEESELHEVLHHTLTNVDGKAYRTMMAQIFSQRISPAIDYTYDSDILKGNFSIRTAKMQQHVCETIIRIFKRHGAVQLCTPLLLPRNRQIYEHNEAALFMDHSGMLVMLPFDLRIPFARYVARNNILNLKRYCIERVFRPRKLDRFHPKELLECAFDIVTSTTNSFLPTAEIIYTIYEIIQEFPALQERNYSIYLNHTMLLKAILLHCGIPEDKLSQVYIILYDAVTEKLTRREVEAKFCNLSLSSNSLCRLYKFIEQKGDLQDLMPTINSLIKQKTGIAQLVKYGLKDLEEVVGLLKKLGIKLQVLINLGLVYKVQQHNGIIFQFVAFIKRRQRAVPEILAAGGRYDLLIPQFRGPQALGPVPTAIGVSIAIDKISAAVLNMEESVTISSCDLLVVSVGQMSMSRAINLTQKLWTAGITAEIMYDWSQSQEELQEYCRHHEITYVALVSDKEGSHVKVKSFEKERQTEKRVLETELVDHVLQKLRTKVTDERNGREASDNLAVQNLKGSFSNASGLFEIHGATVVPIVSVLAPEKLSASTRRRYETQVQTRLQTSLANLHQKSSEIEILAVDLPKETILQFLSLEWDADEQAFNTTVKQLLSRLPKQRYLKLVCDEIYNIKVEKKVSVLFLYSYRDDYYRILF
Sequence of Tyrosine-protein kinase ITK/TSK (Q08881 whole entry): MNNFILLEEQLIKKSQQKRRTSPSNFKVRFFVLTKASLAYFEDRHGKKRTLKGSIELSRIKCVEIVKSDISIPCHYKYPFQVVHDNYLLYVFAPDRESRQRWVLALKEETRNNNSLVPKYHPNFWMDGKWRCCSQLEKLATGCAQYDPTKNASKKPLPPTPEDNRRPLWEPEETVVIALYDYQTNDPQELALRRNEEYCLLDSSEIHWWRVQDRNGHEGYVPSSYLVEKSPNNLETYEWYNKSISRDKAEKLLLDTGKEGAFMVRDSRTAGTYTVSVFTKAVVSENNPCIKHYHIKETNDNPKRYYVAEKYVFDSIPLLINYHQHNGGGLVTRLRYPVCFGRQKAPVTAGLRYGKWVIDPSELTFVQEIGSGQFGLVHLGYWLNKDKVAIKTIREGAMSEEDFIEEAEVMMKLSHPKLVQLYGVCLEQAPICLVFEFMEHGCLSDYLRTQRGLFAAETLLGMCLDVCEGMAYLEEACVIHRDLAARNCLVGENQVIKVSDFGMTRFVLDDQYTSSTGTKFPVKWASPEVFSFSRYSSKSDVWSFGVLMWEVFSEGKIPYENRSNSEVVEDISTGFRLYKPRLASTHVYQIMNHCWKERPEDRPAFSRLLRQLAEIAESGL

For `C=CC(=O)Nc1cccc(Oc2nc(Nc3ccc(N4CCN(C)CC4)cc3OC)ncc2Cl)c1`, the IC50 [1] was 5 nM, the IC50 [2] was 36 nM and the IC50 [3] was > 3300 nM. The IC50 [4] was 2 nM, the IC50 [5] was > 3300 nM and the inhibition [6] was “Active”. The inhibition [7] was “Active”, the Kd [8] was 220 nM and the Kd [9] was 910 nM. For the same compound, the Kd [10] was 140 nM, the Kd [11] was 43 nM and the Kd [12] was 100 nM. The AUC(0-t) [13] was 956 ng·h/mL, the AUC(0-inf) [14] was 976 ng·h/mL and the clearance [15] was 17.1 mL/min/kg. It also gave a Cmax [16] of 429 ng/mL, a Tmax [17] of 15 min and an AUC(0-t) [18] of 2390 ng·h/mL. The concentration at 0.08 h [19] was 1130 ng/mL, the concentration at 0.5 h [20] was 451 ng/mL and the concentration at 2 h [21] was 80.4 ng/mL. For the same compound, the concentration at 4 h [22] was 49.1 ng/mL, the concentration at 1 h [23] was 340 ng/mL and the concentration at 2 h [24] was 422 ng/mL. The concentration at 4 h [25] was 214 ng/mL, the concentration at 8 h [26] was 59.2 ng/mL and the Activity [27] was “Non-Toxic”. For the same compound, the inhibition [28] was “Active”, the inhibition [29] was “Active” and the inhibition [30] was “Active”. The Activity [31] was “Active”, the Activity [32] was “Active” and the Activity [33] was “Active”. For the same compound, the Activity [34] was “Active”, the Activity [35] was “Active” and the Activity [36] was “Active”.
